Screening data deposited in PubChem by Broad Institute.
A selection: hits, their analogues and other compounds. The true share with any hit is near 3.8%.
DENV2 CPE – protects cells from dengue virus 2 cytopathic effect. 350,000 compounds, 1.7% hits. AID 651640. CPE inhibition, % at 9.99 µM. DENV2-infected cells, cytopathic effect rescue, plate reader; in the data active = CPE inhibition above about 20%, passing the limit was not always enough; inconclusive = no clear call, values can overlap the other calls; tested in BHK-21 cells;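 note: 0% = median of neutral control wells and 100% = median of positive control wells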
FGF22 binding – shifts melting point of recombinant human FGF22; AID 651658; Q9HCT0; 340,000 compounds, 1.5% hits; activity (Tm shift, normalised), % at 9.99 µM; recombinant FGF22 thermal shift, SYPRO orange fluorescence; percent of sucrose octasulfate shift, DMSO zero;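 active = mean Tm shift, scaled 0 neutral to 100 positive control, at about 1.3% or above, every replicate too, limit read from the data; inconclusive = no clear call, values can overlap the other calls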
Target sequence (Q9HCT0 whole entry, looked up): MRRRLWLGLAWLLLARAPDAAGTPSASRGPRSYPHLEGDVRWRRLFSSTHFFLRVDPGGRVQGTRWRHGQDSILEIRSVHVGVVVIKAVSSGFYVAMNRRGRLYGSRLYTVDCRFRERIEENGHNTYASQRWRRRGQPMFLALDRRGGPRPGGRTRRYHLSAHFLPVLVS
SIRT5 block – blocks human SIRT5 desuccinylation of peptide | Q9NXA8 | Purified SirT5, succinyl-peptide AMC, trypsin-coupled fluorescence | inhibition, % at 15 µM | 330,000 compounds, 1.1% hits; in the data active = inhibition above about 15%; inconclusive = no clear call, values can overlap the other calls
Target sequence (Q9NXA8 whole entry, looked up): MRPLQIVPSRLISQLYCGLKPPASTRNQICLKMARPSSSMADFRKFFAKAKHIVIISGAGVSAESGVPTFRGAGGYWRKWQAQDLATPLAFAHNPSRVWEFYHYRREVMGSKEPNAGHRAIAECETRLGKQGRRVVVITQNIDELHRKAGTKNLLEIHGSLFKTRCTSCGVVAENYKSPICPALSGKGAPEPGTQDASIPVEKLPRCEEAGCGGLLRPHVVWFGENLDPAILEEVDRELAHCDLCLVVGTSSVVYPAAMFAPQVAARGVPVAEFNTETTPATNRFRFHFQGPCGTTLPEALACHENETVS
Xi reactivation – activators of X-chromosome reactivation in mouse fibroblasts | activation, % at 7.58 µM | 360,000 compounds, 0.055% hits | XiGFP mouse fibroblasts, % GFP-positive cells imaging, 3 d; cells co-treated with 5-aza-dC sensitizer; scaled so ellipticine positive control = 100%;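 active = mean normalized replicate activation at least 10% and every replicate at or above 10%; inconclusive = only one of the two criteria met; inactive = mean below 10% and not all replicates reach 10%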;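 note: 0% = median of on-plate neutral control wells and 100% = ellipticine 6 µM median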
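Material: XiGFP fibroblasts, SV40-immortalized; Buffer or medium: DMEM containing 5-aza-dC; Compound dosing: single point; Times: 3 days compound exposure.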
FN deposit inh – fibronectin deposition inhibition. AH1F fibroblasts, Alexa488-fibronectin deposition fluorescence, overnight. inhibition, % at 12.6 µM. 350,000 compounds, 0.086% hits;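 active = mean inhibition across replicates of 30% or more, regardless of how many single replicates reach that level; inconclusive = mean under 30% yet at least half of replicates reach 30%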;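 note: positive control wells lacked labelled fibronectin entirely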
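test system = AH1F fibroblasts assembling fluorescent fibronectin matrix | quantity = 10000 AH1F cells per well | buffer or medium = DMEM plus 2% serum, read in PBS | doses = single dose, pinned | incubation = 1 h cell attachment, overnight exposure to compound and label | detection = fluorescence at 485 nm excitation, 525 nm emission | read-out basis = inhibition from reduced deposited-fibronectin fluorescence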
ARNT-TACC3 inh – disruptors of human ARNT/TACC3 interaction | AlphaScreen His-ARNT PAS-B/GST-TACC3 binding, luminescence; TACC3 fragment carries E629A point mutation | 390,000 compounds, 0.66% hits | AID 623870 | inhibition, % at 9.99 µM;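 active = mean inhibition of replicates at least 50% and at least half of replicates each reaching 50%; inconclusive = half or more replicates reach 50% but mean below 50%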;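 note: 0% = complete ARNT plus TACC3 wells and 100% = ARNT alone without TACC3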
An asterisk follows results filed as active; ? = inconclusive; . = not tested or not shown.

SMILES	DENV2 CPE	FGF22 binding	SIRT5 block	Xi reactivation	FN deposit inh	ARNT-TACC3 inh
CO[C@@H]1CN(C)C(=O)c2ccc(NC(=O)c3ccccc3)cc2OC[C@H](C)N(C(=O)CN(C)C)C[C@@H]1C	34*	0	10	0	2	0
COc1ccccc1Nc1nc(N)nc(CN2CCOCC2)n1	7	0	0	0	1	36
CO[C@H]1CN(C)C(=O)c2ccc(NC(=O)C3CCCCC3)cc2OC[C@H](C)N(C(=O)c2ccccc2)C[C@H]1C	-13	0	2	0	4	0
C[C@H](CO)N1C[C@H](C)[C@@H](CN(C)Cc2ccc(-c3ccccc3)cc2)Oc2ccc(NS(=O)(=O)c3ccccc3)cc2CC1=O	-26	-1	18*	0	.	1
COc1ccc2c(Cl)c(C(=O)NN3CCN(C)CC3)sc2c1	9	44*	-4	0	9	4
Cc1ccccc1NC(=S)NC12CN3CN(CN(C3)C1)C2	-3	44*	-2	0	1	2
Cc1ccc(S(=O)(=O)N[C@H]2CC[C@H](CCNC(=O)c3ccc4c(c3)OCO4)O[C@H]2CO)cc1	1	0	103*	0	.	-6
CCNC(=O)[C@@H]1N[C@@H]2c3ccc(-c4cccc(C(=O)N(C)C)c4)c(=O)n3C[C@@H]2[C@H]1CO	0	0	-18	0	.	-2
Cc1ccc(S(=O)(=O)N(C)C[C@@H]2Oc3ccc(NC(=O)CCC(F)(F)F)cc3C(=O)N([C@H](C)CO)C[C@@H]2C)cc1	47*	0	12	-1	.	-6
CN1CCC(=NNC(=O)C(=O)Nc2ccccc2F)CC1	.	43*	-2	1	1	.
CN(C)c1nc(N(C)C)nc(N2CCCCC2)n1	.	.	.	.	4	-5
C[C@@H]1CCCCO[C@H](CN(C)C(=O)CCCN(C)C)[C@@H](C)CN([C@@H](C)CO)C(=O)c2cc(N(C)C)ccc2O1	7	-1	16*	0	.	18
C[C@H]1CN([C@@H](C)CO)S(=O)(=O)c2ccc(C#CCN(C)C)cc2O[C@H]1CN(C)C(=O)C1CCC1	29*	0	-1	0	.	-3
O=C(Cc1ccccn1)NCC[C@H]1CC[C@@H](NC(=O)Nc2ccc(Cl)cc2)[C@H](CO)O1	1	0	0	2	.	-4
CO[C@@H]1CN(C)C(=O)c2ccc(NC(=O)Nc3ccccc3)cc2OC[C@@H](C)N(C(C)=O)C[C@H]1C	26*	0	22*	0	1	.
Cc1ccc(N2CC(O)(c3cccs3)[N+]3=C2CCCC3)cc1 (centres undefined)	-5	0	-2	0	-8	-2
Cc1ccc(S(=O)(=O)Nc2ccc3c(c2)C(=O)N([C@@H](C)CO)C[C@@H](C)[C@@H](CN(C)C(=O)CCCN(C)C)OCCCC[C@H](C)O3)cc1	-1	0	-1	0	-1	0
Fc1ccc(Nc2c3c(nc4ccccc24)CCC3)cc1	3	1.5*	5	0	-15	1
C[C@H](NC(=O)c1nc[nH]c1C(=O)NC[C@@H](C)O)c1ccccc1	6	43*	.	0	3	.
C[C@H](CO)N1C[C@H](C)[C@H](CN(C)Cc2ccc(C(F)(F)F)cc2)OCCCC[C@H](C)Oc2ccc(NC(=O)c3ccncc3)cc2C1=O	?	-1	13	0	18	6
O=C(CNC(=O)C1COc2ccccc2O1)N/N=C\c1ccc(Br)cc1 (centres undefined)	-5	0	23*	0	10	2
COc1ccc(S(=O)(=O)N2CCOC23CCN(S(=O)(=O)c2ccccc2)CC3)cc1	-4	0	27*	1	0	0
COc1cc(OC)c(-c2c3cc(O)c(=O)cc-3oc3cc(O)c(O)cc23)cc1OC	7	1	7	0	-4	.
Nc1cccc(O)c1	21*	0	.	.	.	.
COc1ccccc1N1CCN(CCOc2c(OC)cccc2OC)CC1	.	.	.	.	7	-11
SMILES	DENV2 CPE	FGF22 binding	SIRT5 block	Xi reactivation	FN deposit inh	ARNT-TACC3 inh
Cc1ccc(N2CC(O)Cn3c2nc2c3c(=O)n(C)c(=O)n2C)cc1 (centres undefined)	-5	0	1	0	-3	.
C[C@@H]1CN([C@H](C)CO)C(=O)c2ccccc2-c2ccccc2CO[C@H]1CN(C)C(=O)c1ccncc1	4	0	.	-1	-3	1
O=S1(=O)Nc2c(ccc3cccnc23)-c2ccccc21	.	.	.	.	.	69*
CCC(=O)N1C[C@H](C)[C@H](OC)CN(C)C(=O)c2cc(NC(=O)CC(F)(F)F)ccc2OC[C@@H]1C	6	0	4	0	2	.
COCC(=O)N1CC2(CCN(S(C)(=O)=O)CC2)c2c(n(C)c3cc(OC)ccc23)[C@@H]1CO	6	0	.	1	.	.
N#C[C@@H]1[C@@H](c2ccc(C#Cc3cccnc3)cc2)[C@@H](CO)N1C(=O)NC1CCCC1	.	.	.	0	-3	.
CCCN(C)C[C@@H]1Oc2cc(-c3ccc(F)cc3)ccc2S(=O)(=O)N([C@H](C)CO)C[C@@H]1C	-7	0	1	0	.	7
O=C(NNc1ccccc1)c1ccc(Cl)c(Cl)c1	-1	43*	.	0	0	-5
CNC[C@H]1Oc2c(NC(=O)Nc3ccc4c(c3)OCO4)cccc2C(=O)N([C@H](C)CO)C[C@@H]1C	15	0	-2	0	-9	10
Cn1nc(C(C)(C)C)cc1N1C(=O)CCC1(C)C(=O)Nc1ccc2c(c1)OCCO2 (centres undefined)	24*	0	-2	0	6	.
CCN1/C(=C/c2ccc3cc(C)ccc3[n+]2CC)Sc2cc(C)c(C)cc21	5	0	-1	162*	-3	0
